Test: Toxicity liver stage against HepG2, at 10uM
Type: cell-based
Set-up: test concentration 10 uM, cell line HepG2-A16-CD81EGFP
Conditions: human, HepG2-A16-CD81EGFP cells; read-out: INHIBITION
Summary of the method: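 Uninfected HepG2-A16-CD81EGFP cells, 3 × 10^3 per well, 1536-well, plated on prespotted compound at 10 μM final, parasite-free screening media added to match infected plates; puromycin 10 μM positive, DMSO 0.5% negative; run in parallel with 48 h PbLuc assay at 37 °C, 5% CO2; viability by CellTiter-Glo luminescence, normalized to controls.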

Row | SMILES | cytotoxicity at 10 µM [%]
1 | CC(C)(C)c1noc(CN2CCN(C(=O)c3ccco3)CC2)n1 | -15.8
2 | CCc1nnsc1C(=O)N1CCN(CC(O)CC)CC1 (stereo not given) | -6.06
3 | CCn1nc(C)c2c1cnn2CCNS(=O)(=O)Cc1ccccc1 | 9.6
4 | CC(C)c1nn(C)c(N(C)C)c1CNC1CCCOc2ccccc21 (stereo not given) | -13.1
5 | CCc1nnc(NC(=O)NCCN(C)C(=O)OC(C)(C)C)s1 | -1.6
6 | COCCOCC(=O)NC(C#N)c1ccccc1C (stereo not given) | -1.65
7 | NC(=O)c1csc(C(=O)N2CCCCC2Cn2cccn2)c1 (stereo not given) | -3.56
8 | CCc1ccc(CN2CCc3c(nnn3C)C2COC)cc1 (stereo not given) | 7.28
9 | O=c1oc(-c2ccccc2)nn1CN1CCC(N2CCCCC2)CC1 | 6.64
10 | Cn1c(CN2CCC(OCc3cccnc3)CC2)cc2ccccc21 | -2.65
11 | O=C(C1CCOCC1)N1C[C@@H]2[C@@H](C1)OCC(=O)N2Cc1ccncc1 | -8.8
12 | NC(=O)CC1CCCCN1C(=O)c1cccc(C(F)(F)F)c1 (stereo not given) | -1.03
13 | CCCNCc1ccc(-c2cc(N)nc3[nH]ccc23)cc1 | 19.8
14 | Cc1cc(CNC(=O)c2cnoc2C)c(C)o1 | -6.32
15 | CCn1cc(C(=O)NCC2(C(N)=O)CCOCC2)c2ccccc21 | 0.969
16 | Cn1cccc1C(=O)NCc1cn2c(n1)CN(S(=O)(=O)C1CC1)CC2 | -114
17 | CC(C)N1CCO[C@H]2CN(C(=O)c3ccoc3)C[C@H]21 | -0.207
18 | CC(C(=O)NCc1ccc2c(c1)OCCO2)n1cncn1 (stereo not given) | -141
19 | CNC(=O)Cn1cc(Nc2cccc(F)c2C#N)cn1 | 6.64
20 | Cn1ccc(C(=O)NCc2ccc(N3CCCC3)nc2)cc1=O | 0.12
21 | Cc1cc(C(=O)N2C[C@H]3CCC[C@@]3(CO)C2)c2ccc(F)cc2n1 | 5.78
22 | O=C(NCc1ccccn1)N1CC=C(c2ccccc2)CC1 | 14.9

Row | SMILES | cytotoxicity at 10 µM [%]
23 | Cc1cnn(CC2CCN(CC(O)CN3CCC(C)CC3)CC2)c1 (stereo not given) | 5.11
24 | CC(C)CN1CCCC(c2nc(O)c3cc(F)ccc3n2)C1 (stereo not given) | 10.3
25 | COc1ccc(CC(=O)NC2(C#N)CCOCC2)c(Cl)c1 | -6.48
26 | CSCCC(NC(=O)c1ccccc1)C(=O)N(C)Cc1ccsc1 (stereo not given) | 7.17
27 | CCc1c(C)[nH]c(C2(N)CCCCC2)nc1=O | -3.47
28 | Cn1cc(CN2CCCC(n3c(=O)oc4ccccc43)C2)cn1 (stereo not given) | -0.18
29 | N#Cc1cccc(CN2CCCC2Cn2cccn2)c1 (stereo not given) | -2.78
30 | CC(NC(=O)NCCN1CCCCCC1=O)c1ccc(Cl)s1 (stereo not given) | -0.331
31 | CCc1ccc(C(=O)O)cc1S(=O)(=O)Nc1ccc2c(c1)OCCO2 | -4.07
32 | Cc1cncc(C(=O)N2C[C@@H]3CN(S(C)(=O)=O)CCO[C@@H]3C2)c1 | -4.87
33 | Cc1cccn2cc(C[S+]([O-])Cc3noc(C(C)C)n3)nc12 (stereo not given) | 6.13
34 | Cc1nc(C2(NCc3ccc(C#N)cc3F)CCCC2)no1 | 2.78
35 | CN(C)C(=O)[C@H]1C[C@H]2OCC[C@H]2N(Cc2ccc3c(c2)OCO3)C1 | -71.3
36 | CC(=O)N(C)CC(=O)NC(CC(C)C)c1cccs1 (stereo not given) | -1.49
37 | C[C@@H]1C(=O)NC[C@H]2CN(Cc3ccc4c(c3)OCO4)C[C@H]21 | 1.44
38 | O=C(CN1CCN(C(=O)c2ccccc2)CC1)Nc1ccc(Br)cn1 | 14.1
39 | Cc1nnc(NC(=O)CN2CCCC2c2noc(C3CC3)n2)s1 (stereo not given) | 5.22
40 | CC(C)N1CCC2(CC1)C(=O)N(CCN(C)C)c1ccccc12 | -121
41 | Cc1nn(C)c(Cl)c1S(=O)(=O)N(C)C | 3.66
42 | Cc1cc(CC(=O)N(CC2CN(C)CCO2)c2nccs2)no1 (stereo not given) | -7.49
43 | CC(C)(C)CN1CC(O)CN(C(=O)c2cccc(C(F)(F)F)c2)CC1=O (stereo not given) | 5.99
44 | c1cc(-c2noc(CN3CCn4c(nnc4C4CC4)C3)n2)co1 | -0.986

Row | SMILES | cytotoxicity at 10 µM [%]
45 | Cc1cc(C)cc(C2(C(=O)NC(C)Cn3ccnc3)CC2)c1 (stereo not given) | -8.26
46 | Cc1nc(C)c(-c2nnc(SCC(=O)O)n2C(C)c2ccccc2)o1 (stereo not given) | 4.64
47 | COCC(=O)Nc1ccc(-c2noc([C@@H]3CCCN3)n2)cn1 | -1.16
48 | Cc1cc(C(=O)N2CCO[C@H]3[C@H](Oc4ccccn4)CC[C@@H]32)c(C)[nH]1 | -107
49 | CC(O)Cc1cn(CC2CCN(C3CCSCC3)CC2)nn1 (stereo not given) | 8.88
50 | Cc1noc(C)c1CN1CCN(C(=O)C(C(C)C)n2cncn2)CC1 (stereo not given) | 1.4
51 | CN(C(=O)Cn1nc(-c2ccc(Br)cc2)ccc1=O)C1CCS(=O)(=O)C1 (stereo not given) | 4.38
52 | Cc1ccc(C(=O)N2CC[C@@]3(O)CCCC[C@H]3C2)cc1 | -45.1
53 | Cn1nc(COc2cncnc2)c2c1CCN(Cc1ccccn1)C2 | 9.67
54 | Cc1cccc(C(=O)N2CCn3cnc(COCC4CC4)c3C2)c1 | 14
55 | Cc1cc(N(C)C)nc(C2(C)CCCNC2)n1 (stereo not given) | 1.03
56 | O=C(CCc1nccs1)N1CCCC(N2CCNC2=O)C1 (stereo not given) | -18.3
57 | Cc1nc(CCCN2CCOCC2)n(Cc2ccc(F)cc2)n1 | 1.69
58 | N#CCCN(CC1CC1)S(=O)(=O)c1cccc(Cl)c1 | 9.09
59 | Cc1nn(C)c(N2CCOCC2)c1CNCc1ccoc1C | -8.76
60 | CC1(C)CNC(=O)CN(C(=O)COc2ccccc2)C1 | 1.4
61 | COc1ncccc1C(=O)N1CC(c2nc(-c3ccco3)no2)C1 | 4.91
62 | c1cncc(OC[C@@]23CCC[C@@H]2CN(CC2CCOCC2)C3)c1 | 7.66
63 | O=C(Cc1ccccc1)N1CCC2(CC1)CC(Nc1cnccn1)CO2 (stereo not given) | 5.1
64 | CCN1CCCC12CCCN(c1ncccn1)C2 (stereo not given) | 0.113
65 | COc1c(F)cc(CN2CCCC3(CC2)CNC(=O)O3)cc1Cl (stereo not given) | 0.465
66 | CN(Cc1noc2c1CCCC2)C(=O)CN1C(=O)COc2ccccc21 | -55.1

Row | SMILES | cytotoxicity at 10 µM [%]
67 | CN(C)CCN1CCN(CC2CC2)c2ncccc2C1 | -3.03
68 | CCc1n[nH]c(C2CN(C(=O)c3ccc4c(c3)COC4)CCO2)n1 (stereo not given) | -1.63
69 | Cc1ccc(C(=O)N2CCC(n3cc(CN)nn3)CC2)cc1F | -3.54
70 | CCCc1noc(CCC(=O)NC(C)c2nnc3n2CCCCC3)n1 (stereo not given) | 4.05
71 | Cc1cc(NC(=O)CN2CCCC2c2noc(C(C)C)n2)no1 (stereo not given) | -14.3
72 | CN(C)C(=O)N1CCOCC2(CCN(c3ncccn3)C2)C1 (stereo not given) | -9.17
73 | COc1ccc(-n2cccn2)c(CN2CCC3(CCCNC3)C2)c1 (stereo not given) | -1.09
74 | COCc1nc2cc(NCc3scnc3C)ccc2o1 | 18.6
75 | CC(C)(C)C(=O)N1CCC(c2cnc(-c3cn[nH]c3)cn2)CC1 | 1.16
76 | CC(=O)N(Cc1noc(C)n1)C1CCN(CC(=O)N(C)C2CC2)C1 (stereo not given) | -4.69
77 | Cc1ncsc1-c1nnc(C2CCN(Cc3ccccc3Cl)CC2)o1 | -6.86
78 | Cc1nn(C)c(C)c1C1CCCN1CCCc1nc2ccccc2o1 (stereo not given) | -4.3
79 | CCc1nnc2n1CC(CNCc1nc(C)c(C)o1)CC2 (stereo not given) | -16
80 | CCc1nc(CN(C)Cc2ncc(-c3cccs3)o2)cs1 | 9.15
81 | COc1ccccc1CNC(=O)Cn1nc(-c2ccc(F)cc2)oc1=O | -10.8
82 | COC(=O)CS(=O)(=O)CCC(=O)N1CCCC1c1ccsc1 (stereo not given) | -16.5
83 | CC(C)C(=O)NC1COC2(CCN(C(=O)c3cccnc3)CC2)C1 (stereo not given) | 4.26
84 | COc1cccc(CC(=O)NC2CCCc3cn[nH]c32)c1 (stereo not given) | 12.5
85 | CC1CCN(C(=O)CCN2Cc3ccccc3C[C@H]2C(N)=O)C1 (stereo not given in full) | -3.11
86 | CC(NCc1ccc(-c2ccc(F)cc2)o1)c1nnc2n1CCC2 (stereo not given) | -4.21
87 | CNCc1cc(C)n(-c2ccccc2OC)c1C | -45
88 | Cc1nn(C)c2nc(C(C)C)cc(C(=O)Nc3n[nH]c(C4CC4)n3)c12 | -4.38

Row | SMILES | cytotoxicity at 10 µM [%]
89 | O=C1CCC(c2ccccc2)(c2ccccc2)CN1CCO | 2.94
90 | CC(C)n1cnnc1Cn1ccc2ncccc2c1=O | 0.86
91 | NC(=O)CC1CCN(C(=O)c2csc(-c3ccccc3F)n2)CC1 | -1.29
92 | c1ccc(-c2nnc3sc(CCN4CCCC4)nn23)cc1 | 6.04
93 | c1cc(CNCC2OCCc3cn(CC4CC4)nc32)cs1 (stereo not given) | 2.61
94 | Cc1cc(NCc2ccc(S(N)(=O)=O)cc2)nc(C)n1 | -2.08
95 | COc1ccc(CN2CCC3(CC2)CC(CC(=O)NC(C)C)CO3)cc1 (stereo not given) | -1.27
96 | Cc1occc1C(=O)N1CCC2(CC1)CN(Cc1nccs1)CCO2 | 5.22
97 | CCc1c(-c2ccccc2)nc2c(c(C)c(C)n2CCN(C)C)c1N | 17.7
98 | Cc1ccc(C(=O)NS(=O)(=O)c2cccc3cnccc23)c(=O)[nH]1 | -8.16
99 | Cc1csc(NC(=O)c2cnc(C3CCNCC3)cn2)n1 | -12.3
100 | Cc1ccc(CN2CCCC(c3cncc(C)n3)C2)cn1 (stereo not given) | -9.35
101 | O=C(NCc1ccco1)[C@H]1CC[C@@H]2[C@@H](CCN2Cc2nccs2)O1 | 2.67
102 | CN(C)C[C@@H]1CN(C(=O)Cc2ccc3ccccc3c2)C[C@@H]1CO | -8.4
103 | CCN1CCCC(O)(c2nc(C)c(CCOc3ccccc3Cl)s2)CC1 (stereo not given) | -26.2
104 | CN(CCc1ccccc1)C(=O)CN1C(=O)OC[C@@H]1c1ccccc1 | -47
105 | COc1ccc(CN2CCC[C@@H]3CN(C(=O)c4ccco4)C[C@@H]32)cc1 | 1.44
106 | CCOC(=O)c1ccc(S(=O)(=O)NCc2cccnc2N(C)C)cc1 | 32.1
107 | CC(=O)N1CC[C@H](c2nnc(Cc3c[nH]c4ccccc34)o2)C1 | 8.12
108 | CCc1nccn1C1CCCN(C(=O)CCOCC(F)(F)F)C1 (stereo not given) | -9.39
109 | CCOC1CC2(CCN(C(=O)COC)CC2)c2cc(C)ccc21 (stereo not given) | -142
110 | COc1ccc(N2CCN(C(=O)Cn3nc(C)c(C)c3C)C(C)C2)cc1 (stereo not given) | -4.33
